Screening data (PubChem)
HSF-1 act – increases HSF-1 driven luciferase reporter signal | NIH3T3-HGL HSF-1 luciferase reporter, MG132, 8 h; 100% = twice DMSO control signal | activation, % at 9 µM | actives 1.7% (n = 300,000) | AID 504408;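 active = mean replicate activation of at least 50% with a set share of replicates each reaching 50%; inconclusive = only one of those two conditions met; inactive = mean below 50% and too few replicates reaching it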;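 also: 0% = median of the neutral control wells and 100% = twice that signal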
HSF1 inh – HSF1 inhibition | activity change, negative = inhibition, % at 7.5 µM (by protocol) | actives 0.77% (n = 300,000) | NIH3T3-HGL HSE-luciferase, MG132-induced, luminescence 8 h; hits give low values;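 active = more than half of replicate wells show activity change below -50%, luminescence cut by over half; inconclusive = some wells, but at most half, below -50%; inactive = no replicate well below -50%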;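 also: luciferase reports HSF-1 transcriptional activity via heat shock element; 0% = median of DMSO wells and -100% = zero luminescence signal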
HIF activator – HIF pathway transcriptional activation; U2OS HRE-luciferase reporter, luminescence; normalized: DMSO 0%, desferrioxamine 100%; activation, % at 7.5 µM (by protocol); actives 0.32% (n = 300,000); AID 1910;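 active = mean activation of at least 10% of the iron chelator positive control signal, with at least half of replicates also reaching 10%; inconclusive = mean and replicate majority disagree about reaching 10%; inactive = mean and most replicates under 10%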
T cruzi inh – blocks replication of Trypanosoma cruzi | inhibition, % (concentration not given with the values) | T. cruzi beta-gal in NIH3T3, luminescence, 90 h | actives 1.4% (n = 300,000);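 active = mean inhibition across valid replicates above about 55%, limit read from the data; inconclusive = mean below that limit but half or more replicates reach it; inactive = mean below it, under half of replicates reach it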;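 also: signal also drops with host cell toxicity which is not excluded here; 0% = plate median of DMSO wells and 100% = zero luminescence signal; higher percent means less beta-gal luminescence so fewer parasites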
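Test system: β-gal T. cruzi (Tulahuen C4) inside NIH/3T3 cells / Quantity: 5,000 cells/well / Measured by: luminescence from GalScreen with 0.05% NP40, read after 60 min / Medium: DMEM plus 2% FBS / Measure: parasite load inhibition, % / Reagent: Tulahuen C4 trypomastigotes, 5000/well / Schedule: co-culture of at least 90 h after 3 h attachment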
Calb FLC – affects C. albicans growth with fluconazole; C. albicans CaCi-2 + fluconazole, Alamar Blue growth, 48 h; growth inhibition, % (no concentration beside the values); actives 0.57% (n = 300,000); AID 1979;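 active = growth inhibition above about 58% in most replicates, limit read from the data, passing the limit was not always enough; inconclusive = exactly half the replicates above a set limit; inactive = most replicates below a set limit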;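 also: all wells also contain fluconazole at 8 µg/ml as a sub-toxic cotreatment; 0% = median of DMSO wells and 100% = median of geldanamycin control wells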
An asterisk follows results filed as active; ? = inconclusive; . = not tested or not shown. A selection: hits, their analogues and other compounds. The true share with any hit is near 4.4%.

SMILES	HSF-1 act	HSF1 inh	HIF activator	T cruzi inh	Calb FLC
Cc1ccc(N=Nc2c(N)n[nH]c2N)cc1	-4	-9	1	5	-9
COc1cccc(NC(=S)N2CCn3cccc3C2c2cccnc2)c1 (stereo unspecified)	14	9	0	76*	-3
Cc1ccc(OCC(=O)N(Cc2ccco2)C2CCS(=O)(=O)C2)cc1C (stereo unspecified)	-16	-6	0	6	0
Cc1c(C(=O)NN2CCCCC2)nn(-c2ccc(Cl)cc2Cl)c1-c1ccc(I)cc1	15	13	0	55*	.
Cc1ccc(C(C(=O)NC2CCCC2)N2CCc3ccccc32)cc1 (stereo unspecified)	58*	25	0	15	0
COc1ccc(-c2cc(-c3ccccc3)c(C#N)c(S(C)=O)n2)cc1 (stereo unspecified)	146*	119	-5	-25	11
O=C(COC(=O)c1ccccc1)c1ccc(Br)cc1	58*	52	4	-13	1
COc1cc(C)ccc1OCc1cc(C(=O)N(Cc2nccn2C)C(C)C)no1	58*	13	0	10	3
COc1cccc(C2=NOC(C(=O)Nc3cccnc3Cl)C2)c1 (stereo unspecified)	8	-1	0	-6	0
O=c1c2cc(Cl)ccc2nc(-c2ccccc2)n1O	0	-9	0	-5	3
COc1nc(OC)nc(Oc2ccc([N+](=O)[O-])cc2Cl)n1	4	-7	0	-7	8
CCc1ccc(NC(=O)c2ccccc2Br)cc1	36	51	3	-7	11
COc1ccc2o/c(=N/NC(=O)c3cccs3)c(C(N)=O)cc2c1	56*	5	3	-25	.
CCOc1ccc(NC(=O)c2ccc3c(=O)n(-c4ccc(OC)cc4OC)c(=S)[nH]c3c2)cc1	-84	-81*	1	-22	11
O=C(CCC(=O)N1CCN(c2ccc(O)cc2)CC1)c1cccs1	-4	2	0	30	-18
COc1ccc(OC)c(S(=O)(=O)N2CCCC(C(=O)N3CCOCC3)C2)c1 (stereo unspecified)	3	0	0	-3	5
Cc1ccc(C)c(NC2CCCCC2NS(=O)(=O)c2ccccc2)c1 (stereo unspecified)	83*	68	0	-7	8
CCC(C)n1cnc2c(c1=O)c1nc3ccccc3nc1n2Cc1ccc(OC)cc1 (stereo unspecified)	104*	37	-1	40	98*
CN1Cc2cc(C(=O)c3cc(Cl)cc(CSc4ncccn4)c3O)cnc2NC1=O	-18	-7	1	32	-7
Cc1nnc(NC(=O)CSc2nc3ccccc3o2)s1	32	14	0	-13	5
CC1=CC(C)(C)Nc2ccccc21	6	5	0	75*	6
CCOc1cccc2cc(C(=O)NCc3ccccc3Cl)c(=O)oc12	0	0	-17	2	-3
CCCS(=O)(=O)N1CCC(C(=O)N2CCC(Cc3ccccc3)CC2)CC1	0	-2	0	-5	-4
S=C(Nc1ccc(Nc2ccccc2)cc1)NC1CCCCCC1	14	2	0	55*	-5
COc1cccc(NC(=O)c2nnn(Cc3ccc(Br)cc3F)c2N)c1	70*	49	3	41	-3
SMILES	HSF-1 act	HSF1 inh	HIF activator	T cruzi inh	Calb FLC
CC1=Nc2cc(C(=O)N3CCCC3)ccc2Sc2c(C)ccc(C)c21	?	43	0	15	16
COc1ccc(-n2ccnc2CN2CCCC(CO)(Cc3cccc(OC)c3)C2)cc1 (stereo unspecified)	17	3	0	4	-1
NS(=O)(=O)c1ccc(N/N=C/c2cn(-c3ccccc3)nc2-c2ccccc2)c([N+](=O)[O-])c1	-17	-8	0	40	-7
O=C(CCCCCCN1C(=O)c2ccccc2C1=O)N1CCC(c2ccccc2)C1 (stereo unspecified)	-71	-64*	-46	9	-9
Cc1cccc(S(=O)(=O)c2c(N)n(/N=C/c3ccco3)c3nc4ccccc4nc23)c1	26	19	0	57*	22
Cc1cc(C(C)(C)C)ccc1OCCOCCN1CCCC1	5	4	0	55*	-22
COc1ccc(NC(=O)CSc2nnc3ccc(-c4ccncc4)nn23)cc1	-18	-7	0	-9	-3
O=C(C#Cc1ccccc1)c1ccc([N+](=O)[O-])cc1	61*	51	3	11	1
Cc1ccc(OCC(=O)NC2CCS(=O)(=O)C2)c([N+](=O)[O-])n1 (stereo unspecified)	-13	-2	0	-5	-2
CCc1nnc(NC(=O)c2nc(S(=O)(=O)Cc3ccccc3)ncc2Cl)s1	-36	-18	0	-9	-8
C[C@H](NC(=O)[C@@H]1CSC2c3ccccc3C(=O)N21)C(=O)NCCc1ccccc1 (stereo partly specified)	70*	29	1	-11	12
O=C(CSc1nnc(-c2ccc(C(F)(F)F)cn2)o1)Nc1cccc(Cl)c1	21	2	5	18	4
COc1cc2nc(N(CCCN(C)C)C(=O)c3ccc(S(=O)(=O)N(C)C4CCCCC4)cc3)sc2cc1OC	1	-1	1	50	3
COc1ccc(C(=O)NC(=S)N(C)C2CCCCC2)cc1Br	9	-5	0	60*	11
O=C(NCC1CCCCC1)c1ccc(F)cc1Cl	43	23	3	-11	-5
CN(C(=O)COC(=O)c1ccc(Cl)cc1N)C1CCCCC1	59*	21	3	4	12
NC(=O)c1c(NC(=O)c2ccccc2F)sc2c1CCCC2	75*	39	-25	5	82*
CCOC(=O)N1CCC(NCc2c(C(=O)N(C)Cc3ccccc3)nc3ccccn23)CC1	9	4	0	6	-18
COc1cccc(CC2(CO)CCCN(Cc3cc4ccccc4[nH]3)C2)c1 (stereo unspecified)	1	0	0	67*	-6
O=C(CCNS(=O)(=O)c1ccccc1)NNC(=O)C1COc2ccccc2O1 (stereo unspecified)	9	-9	0	-12	7
CC(C)(C)NCc1ccc(OCc2cccs2)cc1	.	.	.	.	-9
OC1OC[C@@H](O)[C@H](O)[C@H]1O (stereo partly specified)	-77	-72*	0	-5	-5
COc1ccc(NC(=O)CCC(=O)OCc2ccc([N+](=O)[O-])cc2)cc1	-7	1	0	-9	5
O=[N+]([O-])c1ccccc1CCc1cnc(Cl)s1	-70	-63*	0	3	-2
